Measurements taken from ChEMBL document CHEMBL1629499, “Synthesis, crystal structure and biological evaluation of novel 2-(5-(hydroxymethyl)-3-phenyl-1H-pyrazol-1-yl)-1-phenylethanol derivatives” (Eur J Med Chem, 2010).
Calls of active or inactive are those of the source. The calls are words filed in the database; no cut-off is given here.

Experiments:
Format in all cases: functional, cell-based
A549 [1] = assay: Anticancer activity against human A549 cells assessed as cell viability at 60 uM after 48 hrs by phase contrast microscopy
Procedure, shortened: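 A549 lung cancer cells grown in RPMI 1640 with 10% bovine calf serum and 80 U/ml gentamicin at 37 °C, 5% CO2, seeded at 6250/cm². After 48 h exposure, cells inspected by phase contrast microscopy for morphology and cell number.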

A549 [2] = assay: Induction of apoptosis in human A549 cells assessed as morphological changes at 60 uM after 48 hrs by Hoechst 33258 staining-based fluorescence microscopy
Procedure, shortened: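 A549 cells exposed 48 h, stained with Hoechst 33258 and examined by fluorescence microscopy for chromatin condensation and nuclear DNA fragmentation.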

A549 [3] = assay: Anticancer activity against human A549 cells assessed as upregulation of LC3-2 expression at 60 uM after 48 hrs by Western blot analysis
Procedure, shortened: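 After 48 h treatment, A549 cells washed in ice-cold PBS and lysed in 0.5% SDS buffer (25 mM Tris-HCl pH 7.5, EDTA, NaCl, PMSF, protease inhibitors). Protein measured by Bradford. Equal protein run on 15% SDS-PAGE, transferred to PVDF, probed overnight at 4 °C with primary antibody, β-actin as loading control. HRP secondary, chemiluminescent detection on film, bands quantified by densitometry.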

A549 [4] = assay: Induction of necrosis in human A549 cells assessed as LDH release at 60 uM after 48 hrs
Procedure, shortened: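 LDH activity measured in culture medium of A549 cells after 48 h exposure and compared with control cells.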

A549 [5] = assay: Cell cycle arrest in human A549 cells assessed as accumulation in G1 phase at 60 uM after 48 hrs using propidium iodide staining by flow cytometry (reference value: 22%)

For `COc1ccc(C(O)Cn2nc(-c3ccc(Cl)cc3)cc2CO)cc1` (stereo unspecified), the Activity (A549 [1]) was “inactive”.
In the case of `OCc1cc(-c2ccccc2)nn1CC(O)c1ccccc1` (stereo unspecified), the Activity (A549 [1]) is reported as “inactive”.
`COc1ccc(C(O)Cn2nc(-c3ccccc3)cc2CO)cc1` (stereo unspecified) was tested, and the Activity (A549 [1]) was “inactive”.
`OCc1cc(-c2ccc(Cl)cc2)nn1CC(O)c1ccccc1` (stereo unspecified) was tested, and the Activity (A549 [1]) was “inactive”.
For `OCc1cc(-c2ccccc2)nn1CC(O)c1ccc(Cl)cc1` (stereo unspecified), the Activity (A549 [2]) was “inactive”, the Activity (A549 [3]) was “Active” and the Activity (A549 [4]) was “inactive”.
With `COc1ccc(-c2cc(CO)n(CC(O)c3ccccc3)n2)cc1` (stereo unspecified) the Activity (A549 [1]) was “inactive”.
In the case of `OCc1cc(-c2ccc(Cl)cc2)nn1CC(O)c1ccc(Cl)cc1` (stereo unspecified), the Activity (A549 [2]) is reported as “inactive”, the Activity (A549 [3]) is reported as “Active” and the Activity (A549 [4]) is reported as “inactive”.
For `COc1ccc(-c2cc(CO)n(CC(O)c3ccc(Cl)cc3)n2)cc1` (stereo unspecified), the Activity (A549 [5]) was “inactive”, the Activity (A549 [2]) was “inactive” and the Activity (A549 [3]) was “Active”. For the same molecule, the Activity (A549 [4]) was “inactive”.
In the case of `COc1ccc(-c2cc(CO)n(CC(O)c3ccc(OC)cc3)n2)cc1` (stereo unspecified), the Activity (A549 [1]) is reported as “inactive”.
